Source: PubChem (several laboratories)
Rin1 Abl inh – inhibitors of Rin1-Abl protein binding, primary screen, biochemical, TR-FRET. inhibition, % at 7.35 µM. AID 588664, 2011. hit rate 0.4% among 360,000; in the data active means inhibition above about 5%, passing the limit was not always enough
GSTO1 counter – inhibitors of recombinant GSTO1, primary screen, counter-screen for RBBP9 inhibitor project, biochemical, fluorescence polarization; hit rate 1.1% among 300,000; activity-based probe fluorescence polarization; Glutathione S-transferase omega-1 (Homo sapiens), P78417; inhibition, % at 5.96 µM;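 active means inhibition above the campaign mean inhibition plus 3 SD, cut at about 35% in these data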
Apaf1 inhib – inhibitors of human Apaf-1 apoptosome, primary screen, biochemical, DEVD-Rh110 fluorescence, uHTS; reconstituted apoptosome caspase-3 activity; inhibition, % at 20 µM; hit rate 0.71% among 330,000; AID 489030, 2010; active means inhibition of at least 40% at 20 µM
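Medium: Hepes buffer, pH 7.5 / System: biochemical Apaf-1 apoptosome reconstitution / Measured by: Rh110 fluorescence, excitation 480 nm, emission 540 nm / Times: compound with Apaf-1, dATP, procaspase-3 30 min, then 50 min reaction, room temperature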
PAD4 inh – human PAD4 inhibitors, primary screen, biochemical, fluorescence polarization, 1536-well format; recombinant PAD4, RCA probe fluorescence polarization; inhibition, % at 6.36 µM; hit rate 0.41% among 330,000; AID 485272, 2010;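 active means percent inhibition above a cutoff equal to the mean of all tested compounds plus 3 SD, cut at about 15% in these data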
UBC9 SUMO inh – inhibitors of in vitro SUMOylation cascade, primary screen, biochemical, HTRF, uHTS; HTRF SUMOylation assay, SAE1/SAE2 + UBC9; inhibition, % at 35 µM; hit rate 0.36% among 290,000; AID 2006, 2009; in the data active means inhibition above about 50%, passing the limit was not always enough
UBC13 inh – UBC13 polyubiquitin chain formation inhibitors, primary screen, biochemical, TR-FRET, uHTS. inhibition, % at 20 µM. hit rate 0.47% among 330,000; in the data active means inhibition above about 45%, passing the limit was not always enough
PAD4 confirm – human PAD4 inhibitors, confirmation, biochemical, fluorescence polarization; shares compounds with PAD4 inh; recombinant PAD4, RCA probe fluorescence polarization; inhibition, % at 6.36 µM; hit rate 28% among 1,200; AID 488796, 2010;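 active means mean inhibition across replicates above the hit cutoff set by the earlier primary screen, cut at about 15% in these data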;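 further: inhibitors block active-site labeling by the probe so polarization falls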
Hits are given with their value; - = inactive; . = not tested or not shown. An excerpt weighted towards active compounds, which were near 2.2% of everything screened.

SMILES | Rin1 Abl inh | GSTO1 counter | Apaf1 inhib | PAD4 inh | UBC9 SUMO inh | UBC13 inh | PAD4 confirm
CC(C)c1ccc(CN2CCN(C(=O)CCl)CC2)cc1 | - | . | . | . | - | . | .
CCCc1cc(=O)oc2c(CNc3ccc(OCC)cc3)c(O)ccc12 | - | - | - | - | - | - | .
Cc1cccc(C(=O)NCC(=O)OCCOc2ccccc2Cl)c1 | - | - | - | - | . | - | .
CCC(C)(C)C1CCC2(CC1)NC(=O)N(CC(=O)N(C)CCOc1ccc(Cl)cc1)C2=O (centres undefined) | - | . | - | . | . | - | .
COc1ccc(Nc2cc(NCCCO)c([N+](=O)[O-])c3nonc23)cc1 | - | - | - | - | - | - | .
Cc1cc2oc(=O)sc2cc1NS(=O)(=O)c1ccccc1 | - | - | - | 20 | - | - | -
CC1(OC(=O)c2ccco2)C(=O)C=C2C=C(C3CC3)OC=C2C1=O (centres undefined) | - | - | - | 20 | . | - | -
Cc1cc2cc(CNC(=O)c3ccc(S(=O)(=O)N4CCCC4)cc3)ccc2n1C | - | - | - | - | - | - | .
CCNC(=O)C1CCCN(C(=O)c2ccc(N(C)C)cc2)CC1 (centres undefined) | - | . | . | . | . | . | .
CCOC(=O)C1=CCN(S(=O)(=O)c2ccccc2C)C1c1ccc(Cl)c(Cl)c1 (centres undefined) | - | . | . | . | . | . | .
CCOC(=O)[C@H]1[C@H]2COc3cc(OC)ccc3[C@@H]2N2C(=O)c3cc(C)ccc3NC(=O)[C@@]12C | - | - | - | 16 | . | - | -
Cc1[nH][nH]c(=O)c1C(c1ccc(O)c(Br)c1)c1c(C)[nH][nH]c1=O | - | - | - | - | - | - | .
COC(=O)c1cc(NC(=O)Cc2ccc(OC)cc2)cc(C(=O)OC)c1 | - | - | - | 21 | - | - | 17
CCCc1cc(=O)[nH]c(SCCc2ccccc2)n1 | - | - | - | - | - | - | .
O=C(Nc1nc(=O)c2ccccc2s1)c1ccccc1 | - | - | - | 24 | - | - | -
CSCCC(NC(=O)c1ccc(Cl)cc1Cl)C(=O)NCc1ccncc1 (centres undefined) | - | - | - | - | . | - | .
COc1cc(C2C(C#N)=C(N)Oc3n[nH]c(-c4cccnc4)c32)ccc1OCC(N)=O (centres undefined) | - | - | - | 21 | - | - | -
CC(C)[C@H](NC(=O)OCc1ccccc1)C(=O)OCC(=O)N1CCCCC1 | - | . | . | . | . | . | .
O=C1c2ccc(-c3ccc(F)cc3OCc3ccccc3)cc2S(=O)(=O)c2cccc(C(=O)N3CCCC3)c21 | - | . | - | 17 | . | - | 15
O=c1ccc2c(-c3ccccc3)c3ccc(O)cc3oc-2c1 | - | - | - | 29 | - | - | 63
O=C(O)c1cc(S(=O)(=O)Nc2ccc3oc(=O)sc3c2)ccc1O | . | 60 | - | 37 | - | - | 19
O=C(COC(=O)c1ccc([N+](=O)[O-])s1)c1ccc[nH]1 | - | . | - | 25 | . | - | -
CCCc1cc(NC(=O)COC(=O)c2ccc(O)cc2O)n(-c2ccccc2)n1 | - | . | - | - | . | - | .
CCc1ccc(CCC(=O)Nc2ccc(Cl)cc2)o1 | - | - | - | - | - | - | .
CCC(C)C1=CC(=Nc2c(C)n(C)n(-c3ccccc3)c2=O)C=C(C(C)CC)C1=O (centres undefined) | - | - | - | - | - | - | .
SMILES | Rin1 Abl inh | GSTO1 counter | Apaf1 inhib | PAD4 inh | UBC9 SUMO inh | UBC13 inh | PAD4 confirm
O=c1[nH]cnc2c1nnn2C1OC(CO)C(O)C1O (centres undefined) | - | . | . | . | . | . | .
CC(=O)c1ccc(NC(=O)C(C)Oc2ccc(N(C)S(=O)(=O)c3ccc(C)cc3)cc2)cc1 (centres undefined) | - | . | - | - | . | - | .
O=C1CCCC(O)=C1N=Nc1c(Cl)cc(Cl)cc1Cl | - | - | - | 36 | - | - | -
C[C@H](CO)N1C[C@H](C)[C@H](CN(C)C(=O)c2ccccc2)OCc2cnnn2CCCC1=O | - | . | . | . | . | . | .
CC1(C(=O)NS(=O)(=O)c2ccc(F)cc2F)CCN1C(=O)CCc1ccccc1 (centres undefined) | - | . | . | . | . | . | .
CC(C)CCOc1cccc(OCC(=O)Nc2ccncc2)c1 | - | - | - | - | - | - | .
CC1(NC(=O)Cc2csc(-c3cccc(Cl)c3)n2)CCS(=O)(=O)C1 (centres undefined) | - | . | - | 21 | . | - | -
CC1(c2nnc(-c3ccccc3)o2)CC(c2ccc(Cl)cc2)=NO1 (centres undefined) | - | - | - | - | - | - | .
Cc1cccc(NS(=O)(=O)c2ccc(C)c(C(=O)NC3CCN(Cc4ccccc4)CC3)c2)c1 | - | . | . | . | . | . | .
CCOC(=O)C1=C(C)N=c2s/c(=C/c3ccc(OCC(=O)O)cc3)c(=O)n2C1c1cc(OC)c(OC)c(OC)c1 (centres undefined) | - | - | - | 25 | - | - | -
CCOC(=O)C1=C(C)N=c2s/c(=C\c3ccc(OCC(=O)O)cc3)c(=O)n2C1c1ccc(OC(C)C)cc1 (centres undefined) | - | - | - | 18 | . | - | -
Cc1ccc2[nH]c(=O)c(C(c3nnnn3C(C)(C)C)N(Cc3ccco3)CC3CCCO3)cc2c1 (centres undefined) | - | - | - | - | - | - | .
COc1ccc2c(c1)CCc1cn3nc(C)cc3nc1-2 | - | - | - | 16 | - | - | -
COc1ccc(S(=O)(=O)N(C)Cc2ccc3c(c2)OCCO3)cc1 | - | . | - | - | . | - | .
Cc1ccc(S(=O)(=O)NN=C2CCCc3ccccc32)cc1 | - | . | . | . | . | . | .
CC(=O)N1CC[n+]2c(-c3ccc(Cl)cc3)csc21 | - | - | - | 22 | - | - | -
CC(C)c1ccc(-c2cc(C(=O)N3CCOCC3)c3cc(Br)ccc3n2)cc1 | - | - | - | - | - | - | .
O=C1CSC(c2ccccc2O)N1Cc1ccccc1 (centres undefined) | - | - | - | 41 | - | - | -
O=C(O)[C@H](Cc1ccccc1)NC(=O)N1CCC(Cc2ccccc2)CC1 | - | - | - | 42 | - | - | -
CCCC(=O)N(c1ccc2oc(=O)sc2c1)S(=O)(=O)c1ccccc1 | - | - | - | 22 | - | - | -
CC(=O)COc1ccc2c(C)c(-c3ccccc3)c(=O)oc2c1 | - | - | - | 23 | - | - | -
CCCc1ccc(C(=O)CCC(=O)NNC(=O)c2ccncc2)cc1 | - | - | - | - | - | - | .
